{"source": "ChEMBL document CHEMBL2385063", "about": "“Identification of 2-(2-(1-naphthoyl)-8-fluoro-3,4-dihydro-1H-pyrido[4,3-b]indol-5(2H)-yl)acetic acid (setipiprant/ACT-129968), a potent, selective, and orally bioavailable chemoattractant receptor-homologous molecule expressed on Th2 cells (CRTH2) antagonist” (J Med Chem, 2013)"}
{"target": "T1, Thromboxane A2 receptor (Homo sapiens, UniProt P21731)", "T1 sequence (P21731 whole entry)": "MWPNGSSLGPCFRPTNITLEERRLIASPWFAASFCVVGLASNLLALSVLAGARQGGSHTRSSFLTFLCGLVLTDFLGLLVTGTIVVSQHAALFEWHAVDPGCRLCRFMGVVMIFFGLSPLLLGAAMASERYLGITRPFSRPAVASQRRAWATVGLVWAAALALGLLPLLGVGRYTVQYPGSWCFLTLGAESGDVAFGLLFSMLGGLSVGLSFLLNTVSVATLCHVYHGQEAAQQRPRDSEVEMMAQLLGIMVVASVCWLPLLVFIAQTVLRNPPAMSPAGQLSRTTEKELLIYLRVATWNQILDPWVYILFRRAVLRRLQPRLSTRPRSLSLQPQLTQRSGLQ", "assay": "Antagonist activity at human prostanoid TP2 receptor expressed in HEK293 cells assessed as inhibition of calcium flux after 30 to 40 mins by FLIPR assay", "format": "functional, cell-based", "units": {"IC50": "nM"}}
{"smiles": "O=C(O)Cn1c2c(c3cc(F)ccc31)CN(C(=O)CCc1cccc3ccccc13)CC2", "IC50": "> 25000"}
{"smiles": "O=C(O)Cn1c2c(c3ccccc31)CN(C(=O)c1cccc3ccccc13)CC2", "IC50": "> 25000"}
{"smiles": "O=C(O)Cn1c2c(c3cc(C(F)(F)F)ccc31)CN(C(=O)c1ccccc1)CC2", "IC50": "> 25000"}
{"smiles": "O=C(O)Cn1c2c(c3cc(F)ccc31)CN(C(=O)c1cccc3ccccc13)CC2", "note": "[SETIPIPRANT]", "IC50": "> 25000"}
{"smiles": "O=C(O)Cn1c2c(c3cc(F)ccc31)CN(C(=O)Cc1cccc3ccccc13)CC2", "IC50": "> 25000"}
{"target": "T2, Prostaglandin E2 receptor EP4 subtype (Homo sapiens, UniProt P35408)", "T2 sequence (P35408 whole entry)": "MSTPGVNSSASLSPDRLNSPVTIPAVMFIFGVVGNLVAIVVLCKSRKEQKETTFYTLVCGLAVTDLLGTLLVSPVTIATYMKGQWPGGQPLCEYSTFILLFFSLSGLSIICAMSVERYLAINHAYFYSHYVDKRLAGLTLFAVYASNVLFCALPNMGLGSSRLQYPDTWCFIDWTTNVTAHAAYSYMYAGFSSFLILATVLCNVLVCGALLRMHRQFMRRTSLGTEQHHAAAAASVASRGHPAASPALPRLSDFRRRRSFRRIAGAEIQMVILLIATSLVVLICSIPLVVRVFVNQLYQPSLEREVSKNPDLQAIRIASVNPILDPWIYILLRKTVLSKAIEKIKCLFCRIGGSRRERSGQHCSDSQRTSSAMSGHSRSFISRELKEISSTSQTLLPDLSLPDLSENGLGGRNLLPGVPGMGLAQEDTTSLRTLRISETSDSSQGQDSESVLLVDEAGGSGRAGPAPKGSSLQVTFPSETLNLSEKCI", "assay": "Inhibition of beta-arrestin binding to recombinant human prostanoid EP4 receptor expressed in HEK293 cell membranes by beta-lactamase complementation assay", "units": {"IC50": "nM"}}
{"smiles": "O=C(O)Cn1c2c(c3cc(F)ccc31)CN(C(=O)CCc1cccc3ccccc13)CC2", "IC50": "> 10000"}
{"smiles": "O=C(O)Cn1c2c(c3ccccc31)CN(C(=O)c1cccc3ccccc13)CC2", "IC50": "> 10000"}
{"smiles": "O=C(O)Cn1c2c(c3cc(C(F)(F)F)ccc31)CN(C(=O)c1ccccc1)CC2", "IC50": "> 10000"}
{"smiles": "O=C(O)Cn1c2c(c3cc(F)ccc31)CN(C(=O)c1cccc3ccccc13)CC2", "note": "[SETIPIPRANT]", "IC50": "> 10000"}
{"smiles": "O=C(O)Cn1c2c(c3cc(F)ccc31)CN(C(=O)Cc1cccc3ccccc13)CC2", "IC50": "> 10000"}
{"target": "Prostaglandin E2 receptor EP2 subtype (Homo sapiens, UniProt P43116)", "sequence (P43116 whole entry)": "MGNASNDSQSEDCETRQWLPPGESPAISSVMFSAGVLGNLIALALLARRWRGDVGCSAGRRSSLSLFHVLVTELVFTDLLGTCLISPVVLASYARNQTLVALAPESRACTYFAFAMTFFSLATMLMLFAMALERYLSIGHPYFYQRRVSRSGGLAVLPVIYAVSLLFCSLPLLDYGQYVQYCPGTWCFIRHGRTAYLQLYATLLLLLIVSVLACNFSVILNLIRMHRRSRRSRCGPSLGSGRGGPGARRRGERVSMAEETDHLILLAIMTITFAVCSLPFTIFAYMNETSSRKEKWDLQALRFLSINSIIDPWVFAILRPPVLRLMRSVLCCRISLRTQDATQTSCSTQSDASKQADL", "assay": "Inhibition of beta-arrestin binding to recombinant human prostanoid EP2 receptor expressed in HEK293 cell membranes by beta-lactamase complementation assay", "units": {"IC50": "nM"}}
{"smiles": "O=C(O)Cn1c2c(c3cc(F)ccc31)CN(C(=O)CCc1cccc3ccccc13)CC2", "IC50": 9500}
{"smiles": "O=C(O)Cn1c2c(c3ccccc31)CN(C(=O)c1cccc3ccccc13)CC2", "IC50": 6600}
{"smiles": "O=C(O)Cn1c2c(c3cc(C(F)(F)F)ccc31)CN(C(=O)c1ccccc1)CC2", "IC50": "> 10000"}
{"smiles": "O=C(O)Cn1c2c(c3cc(F)ccc31)CN(C(=O)c1cccc3ccccc13)CC2", "note": "[SETIPIPRANT]", "IC50": 2600}
{"smiles": "O=C(O)Cn1c2c(c3cc(F)ccc31)CN(C(=O)Cc1cccc3ccccc13)CC2", "IC50": "> 10000"}
{"target": "T2, Prostaglandin E2 receptor EP4 subtype", "assay": "Displacement of [3H]PGE2 from recombinant human prostanoid EP4 receptor expressed in HEK293 cell membranes after 90 mins by scintillation counting analysis", "units": {"IC50": "nM"}}
{"smiles": "O=C(O)Cn1c2c(c3cc(F)ccc31)CN(C(=O)CCc1cccc3ccccc13)CC2", "IC50": "> 10000"}
{"smiles": "O=C(O)Cn1c2c(c3ccccc31)CN(C(=O)c1cccc3ccccc13)CC2", "IC50": "> 10000"}
{"smiles": "O=C(O)Cn1c2c(c3cc(C(F)(F)F)ccc31)CN(C(=O)c1ccccc1)CC2", "IC50": "> 10000"}
{"smiles": "O=C(O)Cn1c2c(c3cc(F)ccc31)CN(C(=O)c1cccc3ccccc13)CC2", "note": "[SETIPIPRANT]", "IC50": "> 10000"}
{"smiles": "O=C(O)Cn1c2c(c3cc(F)ccc31)CN(C(=O)Cc1cccc3ccccc13)CC2", "IC50": "> 10000"}
{"species": "Homo sapiens", "assay": "Selectivity factor, ratio of IC50 for recombinant human prostanoid DP1 receptor to IC50 for recombinant human CRTH2 receptor", "procedure,_shortened": "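hDP₁ IC₅₀ came from competitive [³H]PGD₂ binding on CHO cells stably overexpressing recombinant hDP₁. hCRTh2 IC₅₀ came from [³H]PGD₂ (2.5 nM) displacement on membranes of HEK-293 cells stably expressing hCRTh2, incubated 90 min at room temperature, filtered and counted. f_Sel = IC₅₀(hDP₁)/IC₅₀(hCRTh2).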"}
{"smiles": "O=C(O)Cn1c2c(c3cc(F)ccc31)CN(C(=O)CCc1cccc3ccccc13)CC2", "Ratio IC50": "> 1000"}
{"smiles": "O=C(O)Cn1c2c(c3ccccc31)CN(C(=O)c1cccc3ccccc13)CC2", "Ratio IC50": 87}
{"smiles": "O=C(O)Cn1c2c(c3cc(C(F)(F)F)ccc31)CN(C(=O)c1ccccc1)CC2", "Ratio IC50": "> 1100"}
{"smiles": "O=C(O)Cn1c2c(c3cc(F)ccc31)CN(C(=O)c1cccc3ccccc13)CC2", "note": "[SETIPIPRANT]", "Ratio IC50": 215}
{"smiles": "O=C(O)Cn1c2c(c3cc(F)ccc31)CN(C(=O)Cc1cccc3ccccc13)CC2", "Ratio IC50": "> 2500"}
{"target": "T3, Prostaglandin D2 receptor 2 (Homo sapiens, UniProt Q9Y5Y4)", "T3 sequence (Q9Y5Y4 whole entry)": "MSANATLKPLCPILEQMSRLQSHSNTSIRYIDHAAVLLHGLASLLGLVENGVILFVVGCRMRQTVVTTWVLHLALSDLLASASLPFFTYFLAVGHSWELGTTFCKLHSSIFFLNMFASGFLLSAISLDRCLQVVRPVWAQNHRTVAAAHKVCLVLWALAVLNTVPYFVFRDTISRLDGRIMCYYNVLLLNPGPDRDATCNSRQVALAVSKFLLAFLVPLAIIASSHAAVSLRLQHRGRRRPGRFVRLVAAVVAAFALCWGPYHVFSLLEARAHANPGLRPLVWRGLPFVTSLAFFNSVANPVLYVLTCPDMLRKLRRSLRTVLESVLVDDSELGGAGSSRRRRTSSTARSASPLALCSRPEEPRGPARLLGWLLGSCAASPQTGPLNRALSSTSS", "assay": "Displacement of [3H]PGD2 from recombinant human CRTH2 receptor expressed in HEK293 cell membranes after 90 mins by scintillation counting analysis in presence of human serum albumin", "procedure,_shortened": "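Same hCRTH2 HEK293 membrane [3H]PGD2 (2.5 nM) displacement, 90 min at room temperature, with 0.5% human serum albumin added to the assay buffer; scintillation counting.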", "units": {"IC50": "nM"}}
{"smiles": "O=C(O)Cn1c2c(c3cc(F)ccc31)CN(C(=O)CCc1cccc3ccccc13)CC2", "IC50": 30}
{"smiles": "O=C(O)Cn1c2c(c3ccccc31)CN(C(=O)c1cccc3ccccc13)CC2", "IC50": 420}
{"smiles": "O=C(O)Cn1c2c(c3cc(C(F)(F)F)ccc31)CN(C(=O)c1ccccc1)CC2", "IC50": 60}
{"smiles": "O=C(O)Cn1c2c(c3cc(F)ccc31)CN(C(=O)c1cccc3ccccc13)CC2", "note": "[SETIPIPRANT]", "IC50": 340}
{"smiles": "O=C(O)Cn1c2c(c3cc(F)ccc31)CN(C(=O)Cc1cccc3ccccc13)CC2", "IC50": 180}
{"target": "T3, Prostaglandin D2 receptor 2", "assay": "Displacement of [3H]PGD2 from recombinant human CRTH2 receptor expressed in HEK293 cell membranes after 90 mins by scintillation counting analysis", "procedure,_shortened": "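Membranes from HEK293 cells expressing hCRTH2 (80 μg protein/well) in Tris pH 7.4 buffer with NaCl, EDTA, 0.1% BSA were incubated with 2.5 nM [3H]PGD2 for 90 min at room temperature. Nonspecific binding was defined with 10 μM PGD2. Samples were filtered on PEI-soaked GF/C and read by scintillation counting.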", "units": {"IC50": "nM"}}
{"smiles": "O=C(O)Cn1c2c(c3cc(F)ccc31)CN(C(=O)CCc1cccc3ccccc13)CC2", "IC50": 10}
{"smiles": "O=C(O)Cn1c2c(c3ccccc31)CN(C(=O)c1cccc3ccccc13)CC2", "IC50": 9}
{"smiles": "O=C(O)Cn1c2c(c3cc(C(F)(F)F)ccc31)CN(C(=O)c1ccccc1)CC2", "IC50": 9}
{"smiles": "O=C(O)Cn1c2c(c3cc(F)ccc31)CN(C(=O)c1cccc3ccccc13)CC2", "note": "[SETIPIPRANT]", "IC50": 6}
{"smiles": "O=C(O)Cn1c2c(c3cc(F)ccc31)CN(C(=O)Cc1cccc3ccccc13)CC2", "IC50": 4}
{"target": "T4, Prostaglandin G/H synthase 1 (Ovis aries) (UniProt P05979)", "T4 sequence (whole entry)": "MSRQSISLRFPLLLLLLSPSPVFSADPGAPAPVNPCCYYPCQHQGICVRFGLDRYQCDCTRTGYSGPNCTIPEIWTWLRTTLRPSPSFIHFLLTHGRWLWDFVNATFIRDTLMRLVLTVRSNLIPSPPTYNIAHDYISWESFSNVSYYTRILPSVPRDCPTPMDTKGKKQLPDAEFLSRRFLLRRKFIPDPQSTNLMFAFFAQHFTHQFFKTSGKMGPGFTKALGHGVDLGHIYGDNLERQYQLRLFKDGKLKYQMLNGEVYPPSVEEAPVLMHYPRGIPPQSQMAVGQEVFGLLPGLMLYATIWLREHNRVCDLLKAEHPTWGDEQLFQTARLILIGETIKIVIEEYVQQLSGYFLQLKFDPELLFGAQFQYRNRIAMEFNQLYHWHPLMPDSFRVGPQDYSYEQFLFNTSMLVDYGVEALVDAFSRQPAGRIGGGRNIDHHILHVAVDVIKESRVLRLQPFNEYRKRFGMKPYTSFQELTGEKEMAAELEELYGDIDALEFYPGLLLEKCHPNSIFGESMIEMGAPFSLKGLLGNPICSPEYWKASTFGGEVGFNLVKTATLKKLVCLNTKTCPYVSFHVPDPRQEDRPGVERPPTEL", "assay": "[…] at ovine COX-1 at 10 uM relative to control", "parameters": "scale not given: the % may be the effect or the level left", "procedure,_shortened": "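Ovine COX-1 activity measured with a commercial kit, following the manufacturer's protocol. Compounds were tested in duplicate at 10 μM final concentration. Activity is expressed as inhibition relative to control.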", "units": {"Activity": "%"}}
{"smiles": "O=C(O)Cn1c2c(c3cc(F)ccc31)CN(C(=O)CCc1cccc3ccccc13)CC2", "Activity": "< 30"}
{"smiles": "O=C(O)Cn1c2c(c3ccccc31)CN(C(=O)c1cccc3ccccc13)CC2", "Activity": "< 30"}
{"smiles": "O=C(O)Cn1c2c(c3cc(C(F)(F)F)ccc31)CN(C(=O)c1ccccc1)CC2", "Activity": "< 30"}
{"smiles": "O=C(O)Cn1c2c(c3cc(F)ccc31)CN(C(=O)c1cccc3ccccc13)CC2", "note": "[SETIPIPRANT]", "Activity": "< 30"}
{"smiles": "O=C(O)Cn1c2c(c3cc(F)ccc31)CN(C(=O)Cc1cccc3ccccc13)CC2", "Activity": "< 30"}
{"target": "T5, Prostaglandin D2 receptor (Homo sapiens, UniProt Q13258)", "T5 sequence (Q13258 whole entry)": "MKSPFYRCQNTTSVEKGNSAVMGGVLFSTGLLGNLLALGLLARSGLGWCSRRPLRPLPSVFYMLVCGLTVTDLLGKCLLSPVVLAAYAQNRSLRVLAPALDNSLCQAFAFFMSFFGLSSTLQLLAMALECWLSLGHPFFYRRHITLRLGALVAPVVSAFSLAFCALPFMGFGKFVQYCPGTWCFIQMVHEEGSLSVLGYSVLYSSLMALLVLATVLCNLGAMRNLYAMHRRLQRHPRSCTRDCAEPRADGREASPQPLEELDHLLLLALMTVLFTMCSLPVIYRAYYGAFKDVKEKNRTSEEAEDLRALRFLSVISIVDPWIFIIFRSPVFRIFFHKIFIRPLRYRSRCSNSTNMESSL", "assay": "Displacement of [3H]PGD2 from recombinant human prostanoid DP1 receptor expressed in CHO cells after 90 mins by scintillation counting analysis", "format": "cell-based", "procedure,_shortened": "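Competitive binding with CHO cells stably expressing high levels of recombinant hDP1, using [3H]PGD2 as ligand; IC50 reported.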", "units": {"IC50": "nM"}}
{"smiles": "O=C(O)Cn1c2c(c3cc(F)ccc31)CN(C(=O)CCc1cccc3ccccc13)CC2", "IC50": "> 10000"}
{"smiles": "O=C(O)Cn1c2c(c3ccccc31)CN(C(=O)c1cccc3ccccc13)CC2", "IC50": 780}
{"smiles": "O=C(O)Cn1c2c(c3cc(C(F)(F)F)ccc31)CN(C(=O)c1ccccc1)CC2", "IC50": "> 10000"}
{"smiles": "O=C(O)Cn1c2c(c3cc(F)ccc31)CN(C(=O)c1cccc3ccccc13)CC2", "note": "[SETIPIPRANT]", "IC50": 1290}
{"smiles": "O=C(O)Cn1c2c(c3cc(F)ccc31)CN(C(=O)Cc1cccc3ccccc13)CC2", "IC50": "> 10000"}
